Results: article PMC12569033 (Nature Communications, 2025)
Entries after “also recorded” stand apart in the source; their conditions may differ.

How the values were obtained:
[1] = molecular target: near-full-length dmIR (residues 1–50, 151–1675, D1519N) (Drosophila melanogaster) (UniProt P09208); assay: cryo-EM structure
dmIR wild-type (WT) = assay: Cell-based dmIR activation; parameters: species or system Drosophila melanogaster; conditions: 10 min; for dmIR autophosphorylation, in words / Efficacy (signal in amplitude) relative to DILP5: dose response Fig. 1a; for Efficacy (signal in amplitude) relative to DILP5: of the efficacy/maximum of DILP5; for dmIR WT autophosphorylation on stimulation, in words: 100 nM, Fig. 2f, g
dmIR Q1040A = assay: dmIR autophosphorylation assay, Q1040A mutant; type: cell-based, Drosophila melanogaster; conditions: 100 nM ligand, 10 min
Method in brief: (§1)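 Site-directed dmIR point mutants (C-terminal MYC tag) were transfected into 293FT cells alongside WT. After 1 day, cells were serum-starved 16–18 h, then treated 10 min with 100 nM DILP2 or DILP5. Lysates were blotted with anti-pY1150/1151 and anti-Myc. pY-dmIR was normalized to total dmIR and expressed relative to WT with the same ligand. Data are mean ± sem of ≥3 independent experiments, analysed by two-way ANOVA with Dunnett test versus WT.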

dmIR F1044A = assay: dmIR autophosphorylation assay, F1044A mutant; type: cell-based, Drosophila melanogaster; conditions: 100 nM ligand, 10 min
Method in brief: as §1

dmIR R848A = assay: dmIR autophosphorylation assay, R848A mutant; type: cell-based, Drosophila melanogaster; conditions: 100 nM ligand, 10 min
Method in brief: as §1

dmIR D1251R = assay: dmIR autophosphorylation assay, D1251R mutant; type: cell-based, Drosophila melanogaster; conditions: 100 nM ligand, 10 min
Method in brief: (§2)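 Full-length wDah dmIR with a C-terminal MYC tag, mutated by site-directed mutagenesis, was transiently transfected into 293FT cells. After 1 day, cells were serum-starved for 16–18 h, then exposed to 100 nM synthetic DILP for 10 min. Lysates were immunoblotted for pY1548/1549 and Myc, and pY signal was normalized to total dmIR relative to WT receiving the same treatment. Independent experiments were analysed by two-way ANOVA with Dunnett's test, mean ± sem.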

dmIR K1256A = assay: dmIR autophosphorylation assay, K1256A mutant; type: cell-based, Drosophila melanogaster; conditions: 100 nM ligand, 10 min
Method in brief: as §2

Drosophila S2 cells = conditions: single peptide applied to cultured Drosophila S2 cells; cited from earlier work
[2] = test system: glycogen phosphorylase; sterile 20-like kinase; tramtrack; conditions: cited from earlier work
dmIR R657A = assay: dmIR autophosphorylation assay, R657A mutant; type: cell-based, Drosophila melanogaster; conditions: 100 nM DILP5, 10 min
Method in brief: as §2

dmIR Δ602–609 = assay: dmIR autophosphorylation assay, Δ602–609 mutant; type: cell-based, Drosophila melanogaster; conditions: Δ602–609, 100 nM DILP5, 10 min
Method in brief: as §2

dmIR V889R = assay: dmIR autophosphorylation assay, V889R mutant; type: cell-based, Drosophila melanogaster; conditions: 100 nM DILP5, 10 min
Method in brief: as §2

dmIR S820R = assay: dmIR autophosphorylation assay, S820R mutant; type: cell-based, Drosophila melanogaster; conditions: 100 nM DILP5, 10 min
Method in brief: as §2

stoichiometry N (DILP5 molecules per dmIR dimer) [1] | Effect of receptor mutation on ligand-induced activation, in words (dmIR Q1040A) | Effect of receptor mutation on ligand-induced activation, in words (dmIR F1044A) | Effect of receptor mutation on ligand-induced activation, in words (dmIR R848A) | Molecule | dmIR autophosphorylation, in words (Fig. 5f, g) (dmIR wild-type (WT); 1000 nM DILP1, 100 nM DILP5 or combination) | dmIR autophosphorylation, in words (dmIR wild-type (WT); 293FT) | Efficacy (signal in amplitude) relative to DILP5 (dmIR wild-type (WT); 293FT) | dmIR WT autophosphorylation on stimulation, in words (dmIR wild-type (WT); 293FT) | Effect of receptor mutation on ligand-induced activation, in words (dmIR D1251R) | Effect of receptor mutation on ligand-induced activation, in words (dmIR K1256A) | Phosphorylation of Akt (pAkt), in words (Drosophila S2 cells) | Protein phosphorylation changes, in words [2] | Concentration at which saturation of dmIR autophosphorylation is observed (dmIR wild-type (WT); 293FT) [nM] | Effect of receptor mutation on ligand-induced activation, in words (dmIR R657A) | Effect of receptor mutation on ligand-induced activation, in words (dmIR Δ602–609) | Effect of receptor mutation on ligand-induced activation, in words (dmIR V889R) | Effect of receptor mutation on ligand-induced activation, in words (dmIR S820R)
3 |  |  |  | Drosophila insulin-like peptide 5 (DILP5) (ligand) |  |  |  |  |  |  |  |  |  |  |  |  | 
 |  |  |  | Drosophila insulin-like peptide 1 [DILP1] | lower levels of dmIR autophosphorylation compared to DILP5 | lowest level of dmIR autophosphorylation; also recorded: lowest efficacy in activating dmIR | about 50% |  |  |  |  |  |  |  |  |  | 
 | reduced receptor autophosphorylation | reduced receptor autophosphorylation | reduced receptor autophosphorylation | Drosophila insulin-like peptide 2 (peptide, UniProt Q9VT51 27-137, looked up) Insulin-like peptide 2: TLCSEKLNEVLSMVCEEYNPVIPHKRAMPGADSDLDALNPLQFVQEFEEEDNSISEPLRSALFPGSYLGGVLNSLAEVRRRTRQRQGIVERCCKKSCDMKALREYCSVVRN |  | less effective than DILP5 | approximately 75% | significantly increased autophosphorylation of dmIR WT | defects in DILP5- or DILP2-dependent dmIR activation | defects in DILP5- or DILP2-dependent dmIR activation | only stimulates an early spike of pAkt | represses the phosphorylation of glycogen phosphorylase |  |  |  |  | 
 | reduced receptor autophosphorylation | reduced receptor autophosphorylation | reduced receptor autophosphorylation | Drosophila insulin-like peptide 5 (peptide, UniProt Q7KUD5 23-108, looked up) Insulin-like peptide 5: ANSLRACGPALMDMLRVACPNGFNSMFAKRGTLGLFDYEDHLADLDSSESHHMNSLSSIRRDFRGVVDSCCRKSCSFSTLRAYCDS |  | increased dmIR autophosphorylation in a dose-dependent manner; also recorded: higher levels of dmIR autophosphorylation |  | significantly increased autophosphorylation of dmIR WT | defects in DILP5- or DILP2-dependent dmIR activation | defects in DILP5- or DILP2-dependent dmIR activation | robust and sustained phosphorylation of Akt (pAkt) | increases the phosphorylation of sterile 20-like kinase and tramtrack | 300 | impaired DILP5-induced activation of dmIR | impaired DILP5-induced activation of dmIR | modest but statistically significant reduction in dmIR phosphorylation | modest but statistically significant reduction in dmIR phosphorylation
